One experiment relates to K562. In words: Antiproliferative activity measured against K562adr leukemia cells. The class given is functional, cell-based. The following applies: Homo sapiens. The method, boiled down:
(§1)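 Cells seeded 24 h before treatment (3000/well A427, MCF7mdr, K562adr; 1500/well PC-3) in DMEM with 10% heat-inactivated FCS, penicillin/streptomycin, 2 mM glutamine. Drug from DMSO (0.1% final) at 5 × 10^-13 to 1 × 10^-6 M final, 72 h exposure. Viability by WST-1 formazan colorimetry. Two experiments, eight determinations per concentration. IC50 by linear regression on linear part of sigmoid.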

A further experiment relates to PC-3. In words: Antiproliferative activity measured against PC-3 human prostate adenocarcinoma. The class given is functional, cell-based. The following applies: PC-3, Prostate gland. A digest of the protocol: as §1
For experiment [1], the system named is HT-29. The experiment is described as follows: Antitumor activity was measured on HT-29 xenografts after 0.625 mg/kg ip dose; td = 'toxic dose'. The following applies: Homo sapiens. Set-up: dose 0.625 mg/kg. The class given is functional, organism-based. A digest of the protocol:
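Female NCr nu/nu athymic mice, 4-6 weeks old, bearing sc HT-29 tumours (5 × 10⁶ cells, left dorsal surface). Dosing began at about 175 mm³ (day 10), 5 mice per group and 10 controls. Drug given ip in DMSO (3%)/Tween 20 (2%)/0.9% NaCl, daily 4 days on/3 off, three cycles. Calipers three times weekly; T-C growth delay in days to reach 250% of starting volume.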

In experiment [2] the test system is HT-29. In words: Antitumor activity was measured on HT-29 xenografts after 0.32 mg/kg ip dose. The class given is functional, Homo sapiens. The following applies: route intraperitoneal. A digest of the protocol:
(§2)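 Female NCr nu/nu athymic mice, 4-6 weeks old, given sc HT-29 cells (5 × 10^6/animal, left dorsum). Randomised at day 10 at about 175 mm³ mean tumour (5/treated group, 10 controls). Drug in DMSO (3%)/Tween 20 (2%)/0.9% NaCl given ip daily, 4 days on/3 off, ×3 (12 injections). Caliper volume (w²l)/2 three times weekly with body weight. T-C delay in days to reach 250% of starting volume.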

The subject of experiment [3] is DNA topoisomerase 1 (Bos taurus). In words: Effect on Topo-I-mediated relaxation of supercoiled pUC19 plasmid DNA in calf thymus at 100 uM.
The subject of experiment [4] is HT-29. In words: Antitumor activity was measured on HT-29 xenografts after 0.16 mg/kg ip dose. The class given is functional, Homo sapiens. The following applies: route intraperitoneal. The method, boiled down: as §2
A further experiment relates to A-427. The experiment is described as follows: Antiproliferative activity measured against A427 human lung carcinoma. The class given is functional, cell-based. The method, boiled down:
as §1

In a further experiment the test system is MCF7. The experiment is described as follows: Antiproliferative activity measured against MCF-7-mdr cells. The class given is functional, cell-based. The following applies: Homo sapiens. The method, boiled down:
as §1

In experiment [5] the test system is HT-29. In words: Antitumor activity was measured on HT-29 xenografts after 0.625 mg/kg ip dose. The class given is functional, Homo sapiens. The following applies: route intraperitoneal. A digest of the protocol: as §2
The test system of experiment [6] is HT-29. In words: Antitumor activity was measured on HT-29 xenografts after 1.25 mg/kg ip dose; td = ' toxic dose'. The class given is functional, organism-based. Set-up: dose 1.25 mg/kg. The following applies: Homo sapiens. The method, boiled down: as §2
For experiment [7], the system named is HT-29. In words: Antitumor activity was measured on HT-29 xenografts after 0.625 mg/kg ip dose; toxic dose. The class given is functional, organism-based. Set-up: dose 0.625 mg/kg. The following applies: Homo sapiens. A digest of the protocol:
as §2

Experiment [8] concerns HT-29. In words: Antitumor activity was measured on HT-29 xenografts after 1.25 mg/kg ip dose. The class given is functional, Homo sapiens. The following applies: route intraperitoneal. The method, boiled down: as §2
For experiment [9], the system named is HT-29. In words: Antitumor activity was measured on HT-29 xenografts after 2.5 mg/kg ip dose; td =' toxic dose'. The class given is functional, organism-based. Further details: dose 2.5 mg/kg. The following applies: Homo sapiens. A digest of the protocol: as §2

Experimental findings from ChEMBL document CHEMBL1131448 (J Med Chem, 1998) are described below.

Take `CCC1(O)CC(=O)OCc2c1cc1n(c2=O)Cc2cc3cc(F)c(F)cc3nc2-1` (stereo unspecified): the half-inhibitory concentration (IC50) in the experiment on K562 stood at 66 nM; in the experiment on PC-3, 0.001 nM; in the experiment with A-427 it was 0.1 nM. In addition, the Tumor growth delay entry was “Toxic dose” in the experiment on HT-29 [1], 25 days in the experiment on HT-29 [2] and 8 days in the experiment on HT-29 [4]. Further, the Relaxed DNA in experiment [3] stood at 56%.
Turning to `COc1cc([C@@H]2c3cc4c(cc3[C@@H](O[C@@H]3O[C@@H]5CO[C@@H](C)O[C@H]5[C@H](O)[C@H]3O)[C@H]3COC(=O)[C@H]23)OCO4)cc(OC)c1O` [ETOPOSIDE], the IC50 was 2300 nM in the experiment with PC-3 and 67000 nM with MCF7.
Regarding `CC[C@@]1(O)CC(=O)OCc2c1cc1n(c2=O)Cc2cc3ccccc3nc2-1`, in experiment [3], the Relaxed DNA worked out at 45%.
In the case of `CCC1(O)CC(=O)OCc2c1cc1n(c2=O)Cc2cc3cc(Cl)ccc3nc2-1` (stereo unspecified), the IC50 in the experiment on K562 is 2.6 nM; in the experiment with PC-3 it was 18 nM; with MCF7, 1.3 nM; in the experiment with A-427, 0.36 nM. Besides, in experiment [3], the Relaxed DNA was 57%.
Turning to `COc1cccc2c1C(=O)c1c(O)c3c(c(O)c1C2=O)C[C@@](O)(C(=O)CO)C[C@@H]3O[C@H]1C[C@H](N)[C@H](O)[C@H](C)O1` [DOXORUBICIN], the IC50 in the experiment with K562 was found to be 15000 nM; in the experiment with PC-3, 390 nM.
Turning to `CC[C@@]1(O)C(=O)OCc2c1cc1n(c2=O)Cc2cc3ccccc3nc2-1` [CAMPTOTHECIN], the IC50 in the experiment on K562 was 57 nM; with PC-3, 57 nM; in the experiment with MCF7, 3.1 nM; with A-427, 24 nM. The Tumor growth delay in the experiment with HT-29 [5] is 4 days; with HT-29 [6] it was “Toxic”.
On to `CCC1(O)CC(=O)OCc2c1cc1n(c2=O)Cc2cc3cc(C)c(Cl)cc3nc2-1` (stereo unspecified), for which the figures for the IC50 in the experiment with K562, in the experiment with PC-3 and in the experiment on A-427 were 2.9 nM, 3.6 nM and 0.031 nM, respectively. The Relaxed DNA in experiment [3] is 59%.
Consider `CC[C@@]1(O)C(=O)OCc2c1cc1n(c2=O)Cc2cc3c(CN(C)C)c(O)ccc3nc2-1` [TOPOTECAN], for which the IC50 in the experiment on K562 was found to be 1100 nM; in the experiment on PC-3, 160 nM; in the experiment with MCF7 it was 420 nM; in the experiment with A-427, 49 nM.
As to `CCC1(O)CC(=O)OCc2c1cc1n(c2=O)Cc2cc3cc(F)ccc3nc2-1` (stereo unspecified), the figures for the IC50 in the experiment with K562, in the experiment on PC-3 and with A-427 were 63 nM, 0.58 nM and 7.7 nM, respectively. For the same compound, the Relaxed DNA in experiment [3] turned out to be 47%.
For the compound `CC[C@]1(O)CC(=O)OCc2c1cc1n(c2=O)Cc2cc3ccccc3nc2-1`, the Relaxed DNA in [3] is 100%.
On to `CCC1(O)CC(=O)OCc2c1cc1n(c2=O)Cc2cc3cc(OC)c(F)cc3nc2-1` (stereo unspecified), for which the IC50 in the experiment with K562 was 18 nM; with PC-3, less than 0.001 nM; with MCF7 it was 2.2 nM; in the experiment on A-427, 0.0083 nM. Also, the Tumor growth delay with HT-29 [2] is 12 days; in the experiment on HT-29 [7], “Toxic”; in the experiment on HT-29 [4], 4 days. In experiment [3], this compound returned a Relaxed DNA of 26%.
With `CCc1c2c(nc3ccccc13)-c1cc3c(c(=O)n1C2)COC(=O)CC3(O)CC` (stereo unspecified), the IC50 in the experiment with K562 stood at 33 nM; in the experiment with PC-3, 28 nM; in the experiment with MCF7, 21 nM. In [3], this compound displayed a Relaxed DNA of 34%.
`CCC1(O)CC(=O)OCc2c1cc1n(c2=O)Cc2cc3ccccc3nc2-1` (stereo unspecified): the IC50 is 47 nM in the experiment on K562, 60 nM in the experiment with PC-3, 21 nM in the experiment with MCF7 and 12 nM with A-427. The Relaxed DNA in experiment [3] was 60%.
`CCC1(O)CC(=O)OCc2c1cc1n(c2=O)Cc2cc3cc(C)c(F)cc3nc2-1` (stereo unspecified): the IC50 with K562 is 14 nM; in the experiment with PC-3, less than 0.001 nM; with MCF7, 0.01 nM; in the experiment on A-427, 0.00081 nM. For the same compound, the Tumor growth delay in the experiment with HT-29 [2] is 7 days; in the experiment with HT-29 [7], “Toxic”; with HT-29 [4], 4 days. In experiment [3], this compound came in with a Relaxed DNA of 18%.
On to `CCC1(O)CC(=O)OCc2c1cc1n(c2=O)Cc2cc3cc4c(cc3nc2-1)OCCO4` (stereo unspecified), for which the Relaxed DNA in [3] is 50%.
Turning to `CCC1(O)CC(=O)OCc2c1cc1n(c2=O)Cc2cc3cc4c(cc3nc2-1)OCO4` (stereo unspecified), the IC50 with K562 is 37 nM; with PC-3, less than 0.001 nM; in the experiment on MCF7, 0.55 nM; in the experiment with A-427, 0.62 nM. The compound also displayed a Relaxed DNA in [3] of 58%.
Turning to `CCC1(O)CC(=O)OCc2c1cc1n(c2=O)Cc2cc3cc(F)c(Cl)cc3nc2-1` (stereo unspecified), the IC50 in the experiment with K562 was found to be 20 nM; with PC-3, 12 nM; with MCF7, 1.7 nM; with A-427, 0.023 nM. For the same compound, the Tumor growth delay is 2 days in the experiment with HT-29 [5], 1 days with HT-29 [2], 7 days in the experiment on HT-29 [8] and “Toxic dose” with HT-29 [9]. The compound further returned a Relaxed DNA in experiment [3] of 61%.
